Test system: MS2 coat protein
Test: apparent Kd, MS2 coat protein; higher = weaker binding; RNA-MaP array; FMN 200 µM where present
Summary of the method: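 The apparent Kd is the median of filtered binding-curve fits, one per cluster, to green signal normalised to red-channel RNA signal and control-cluster median Fmax. The clusters were on Illumina sequencing chips, and stalled E. coli RNA polymerase had transcribed the designs on them. Titration used SNAP-549-labelled MS2 coat protein from 0.7 or 1.5 nM, doubling to 3 µM, without and then with constant ligand, in 100 mM Tris-HCl pH 7.5, 80 mM KCl, 4 mM MgCl2, BSA, DTT, yeast tRNA and Tween-20.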

[1] = designed as: ON switch for flavin mononucleotide, no ligand
[2] = ligand present: flavin mononucleotide, designed as: ON switch for flavin mononucleotide
[3] = designed as: OFF switch for flavin mononucleotide, no ligand
[4] = ligand present: flavin mononucleotide, designed as: OFF switch for flavin mononucleotide

| Sequence | apparent Kd [1] [nM] | apparent Kd [2] [nM] | apparent Kd [3] [nM] | apparent Kd [4] [nM] |
| --- | --- | --- | --- | --- |
| AUAUGAUAGAUAGGAUAUACAUUGGAUUUAAAAGUAGAAGGAUCAAGUGGGAAAUGAACAUGAGGAUCACCCAUGUAAUAGGAU | 107 | 78.2 | – | – |
| AUAUGAUAGAUAGGAUAUACUAUGGUUGAAUAUGUAGAAGGAUCAAUAGGGAAAUGUACAUGAGGAUCACCCAUGUUAUGGAUU | 32.9 | 31.3 | – | – |
| AUAUUAUUGAUCCAUUUUUUCAACAUGAGGAUCACCCAUGUGCAGGAUAUCGUGUGUUUUAUCAACGAGAAGGGCAAAUUCAUU | – | – | 94.2 | 215 |
| AUAUUGUGAGGAUAUCCAAUAUAUGACAUGAGGAUCACCCAUGUUUCCACUCGUACCUCCGGAGAAGGCACUUAAA | – | – | 20.5 | 23.2 |
| AUAUUGUGAGGAUAUGAACUUAGUAUCGAAAGUUACUAAGUUCAGAAGGCACAUGAGGAUCACCCAUGUUUCUC | – | – | 72.1 | 972 |
| AUCAACCAGGCAGGAUAUCAAUGUGGCCUCAUCGUACACCCUCGCAACAUGAGGAUCACCCAUGUUGAGAAGGGCCAAUUAAGA | – | – | 10.1 | 6.02 |
| AUCAGCUCAUCAGGAUAUACGUCACUGCGUCAGCAGUGUGGUAAGAUCACAUGAGGAUCACCCAUGUAGAAGGGACGAGCUGAU | – | – | 13.7 | 243 |
| AUCAGCUCGUCAGGAUAUACCUCACUGCGUCAGCAGUGUGGUAAGAUCACAUGAGGAUCACCCAUGUAGAAGGGACGAGCUGAU | – | – | 6.44 | 6.19 |
| AUCAGCUCGUCAGGAUAUACGUAAUGGUAAGAUCACAUGAGGAUCACCCAUGUAGAAGGGACGAGCUGAUAAGCACGAAAGUGC | – | – | 192 | 676 |
| AUCAGCUCGUCAGGAUAUACGUCACUGCGUAAGCAGUGUGGUAAGAUCACAUGAGGAUCACCCAUGUAGAAGGGACGAGCUGAU | – | – | 12.9 | 288 |
| AUCAGCUCGUCAGGAUAUACGUCACUGCGUCAGCAGUAUGGUAAGAUCACAUGAGGAUCACCCAUGUAGAAGGGACGAGCUGAU | – | – | 62.2 | 663 |
| AUCAGCUCGUCAGGAUAUACGUCACUGCGUCAGCAGUGUGGUAAGAGCACAUGAGGAUCACCCAUGUAGAAGGGACGAGCUGAU | – | – | 6.31 | 9.48 |
| AUCAGCUCGUCAGGAUAUACGUCACUGCGUCAGCAGUGUGGUAAGAUCACAUGAGGAUCACCCAUGUAGAAGGGACCAGCUGAU | – | – | 13.4 | 229 |
| AUCAGCUCGUCAGGAUAUACGUCACUGCGUCAGCAGUGUGGUAAGAUCACAUGAGGAUCACCCAUGUAGAAGGGACGAGCUAAU | – | – | 13.7 | 334 |
| AUCAGCUCGUCAGGAUAUACGUCACUGCGUCAGCAGUGUGGUAAGAUCACAUGAGGAUCACCCAUGUAGAAGGGACGAGCUGUU | – | – | 13.2 | 269 |
| AUCAGCUCGUCAGGAUAUACGUCACUGCGUCAGCAGUGUGGUUAGAUCACAUGAGGAUCACCCAUGUAGAAGGGACGAGCUGAU | – | – | 23.4 | 458 |
| AUCAGCUCGUCAGGAUAUACGUCACUGCUUCGGCAGUGUGAAAAGAUCACAUGAGGAUCACCCAUGUAGAAGGGACGAGCUGAU | – | – | 9.15 | 120 |
| AUCAGCUGGUCAGGAUAUACAUCACUGCUUCGGCAGUGUAUUAAGAUCACAUGAGGAUCACCCAUGUAGAAGGGACCAGCUGAU | – | – | 30.3 | 341 |
| AUCAUCUCGUCAGGAUAUACGUCACUGCGUCAGCAGUGUGGUAAGAUCACAUGAGGAUCACCCAUGUAGAAGGGACGAGCUGAU | – | – | 14.4 | 226 |
| AUCAUGCUCAAGAAGGACAUGAGGAUCACCCAUGUAGGAUAUUGGGCGGUCACUUCUAGCUUGUGUGUAUCUGAAUACUCCAGG | 20.4 | – | – | – |
| AUCAUUCGUGUAGGAUAUGCGUGACGAAGUCAUGCAGAAGGACAUGAGGAUCACCCAUGUCUUUCUCGAGCUGUAGCUCGAGGA | – | – | 23.9 | 156 |
| AUCCGGCGUGUAGGAUAUGGAAAAGAUUAGGAACCAGAAGGACAUGAGGAUCACCCAUGUACAUGUAAACAGUCAUCACCGGAA | – | – | 11.4 | 28.6 |
| AUCCGGCGUGUAGGAUAUGGAAAAGAUUAGGAUCCAGAAGGACAUGAGGAUCACCCAUGUACAUGUAAACAGUCAUCACCGGAA | – | – | 34.1 | 49.6 |
